Results gathered from unrelated publications.
Lines come from different studies, so protocols differ.
Target: Casein kinase II subunit alpha' (CSNK2A2, Homo sapiens, UniProt P19784)

SMILES	assay	conditions	quantity	value
Cc1cnc(NC2CCOCC2)nc1-n1cnc(C(=O)NC(CN)c2cc(F)cc(Cl)c2)c1 (stereo not drawn)	enzyme activity, inhibitor, radiometric	1 µM	remaining activity	97%
c1ccc(CNc2nc(N3CCOc4ccccc43)nc3c2CCCC3)cc1	target engagement in cells, inhibitor, chemoproteomics	20 mM	inhibition	-34.4%
Cn1cnc(Br)c1C1=CN(c2ncnc3[nH]cnc23)CCS1	enzyme activity, inhibitor, radiometric	50 nM	inhibition	19.7%
Nc1c(C(=O)NCc2ccc(C(=O)NCCCC3CCCCC3)cc2)cnn1-c1ccccc1	cell-free assay, competition with immobilised ligand	0.1 µM	remaining binding	100%
COc1cc2c(Nc3ccc(Br)cc3F)ncnc2cc1OCC1CCN(C)CC1	cell-free assay	0.5 µM	remaining signal	96.5%
COc1cccc(CNC(=O)c2nc3scc(COCc4ccc(C(=O)O)cc4)c3c(=O)[nH]2)c1	cell-free assay, competition with immobilised ligand	1 µM	remaining binding	79.4%
Cc1cc(NC(=O)c2cccc3cc(-c4cccc5[nH]nc(N)c45)ccc23)ccc1F	enzyme activity, inhibitor	0.1 µM	activity vs control	109%
Cc1ccc(C(=O)Nc2ccc(CN3CCN(C)CC3)c(C(F)(F)F)c2)cc1C#Cc1cnc2cccnn12	enzyme activity, inhibitor	23.5 nM	remaining activity	94%
CCCOc1ccc([C@H]2[C@H](C(=O)O)[C@@H](c3ccc4c(c3)OCO4)CN2CC(=O)Nc2c(CC)cccc2CC)cc1	cell-free assay, competition with immobilised ligand	1 µM	remaining binding	87%
Cc1sc(C(=O)NC2COC2)cc1-n1cc(NC(=O)Nc2c(F)cccc2Cl)cn1	enzyme activity, inhibitor	10 µM	remaining activity	95.5%
CS(=O)(=O)c1cc(C2(NC(=O)c3cncc4c3cnn4-c3ccc(F)cc3)CC2)ccn1	cell-free assay, competition with immobilised ligand	1 µM	remaining binding	80%
CC(C)(C)c1nc(-c2cccc(NS(=O)(=O)c3c(F)cccc3F)c2F)c(-c2ccnc(N)n2)s1	enzyme activity, inhibitor, radiometric	1 µM	remaining activity	84%
CCN(CC)c1ccc(C2=NNC(=O)CC2C)cc1[N+](=O)[O-] (stereo not drawn)	enzyme activity, inhibitor	10 µM	remaining activity	103%
N#CCCc1ccc2c(c1)-c1[nH]c3ccc([N+](=O)[O-])cc3c1CC(=O)N2	cell-free assay	0.5 µM	remaining signal	92.9%
CC(C)(O)[C@H]1CC[C@H](Nc2ccc3ncc(-c4cccc(C(F)(F)F)c4)n3n2)CC1	enzyme activity, inhibitor	1 µM	remaining activity	73.6%
Cc1ccc(Nc2nccc(N(C)c3ccc4c(C)n(C)nc4c3)n2)cc1S(N)(=O)=O	enzyme activity, inhibitor	10 µM	inhibition	-14%
CCCS(=O)(=O)Nc1ccc(F)c(C(=O)c2c[nH]c3ncc(-c4ccc(Cl)cc4)cc23)c1F	enzyme activity, inhibitor	1 µM	inhibition	< 10%
CNC(=O)c1cc(Oc2ccc(NC(=O)Nc3ccc(Cl)c(C(F)(F)F)c3)cc2)ccn1	enzyme activity, inhibitor	0.3 µM	inhibition	-33%
O=C(NCCCC1CCCCC1)c1ccc(CNC(=O)c2cnn(-c3ccccc3)c2C(F)(F)F)cc1	cell-free assay, competition with immobilised ligand	0.1 µM	remaining binding	88%
CCN(CC)CCNC(=O)c1c(C)[nH]c(/C=C2\C(=O)Nc3ccc(F)cc32)c1C	enzyme activity, inhibitor	10 µM	inhibition	49%
CC(C)CC(=O)N1CCc2nc(-c3ccc(Br)cc3)nc(N(C)Cc3ccccc3)c2C1	cell-free assay, competition with immobilised ligand	0.1 µM	remaining binding	88%
COc1cc2ncnc(Nc3ccc(Oc4ccccc4)cc3C)c2cc1OC	enzyme activity, inhibitor	1 µM	inhibition	7%
CSc1cccnc1N1CCN(Cc2nc3ccccc3[nH]2)CC1	cell-free assay, competition with immobilised ligand	1 µM	remaining binding	100%
O=C(Nc1cnn(-c2csc(C(=O)NC3COC3)c2)c1)Nc1ccccc1Cl	enzyme activity, inhibitor	5 µM	remaining activity	97.3%
